Most compounds without a hit are left out; they make up all but 3.7% or so of the library.
Kir21 inh = inhibitors of mouse Kir2.1 inward-rectifier potassium channel; HEK293-Kir2.1, FluxOR thallium flux fluorescence; active compounds read low; AID 1672, 2009; B-score at 10 µM; Inward rectifier potassium channel 2 (Mus musculus), P35561; 310,000 compounds, 0.85% hits;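 active = fluorescence ratio B-score at or below minus 3 SD of library scores, with starting-brightness B-score within 2 SD, cut at about -4.2 in these data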;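 note: channel flux triggered by added potassium and thallium sulfate stimulus; B-score of peak minus minimum fluorescence over baseline after thallium stimulus; more negative B-score means stronger Kir2.1 block with less thallium influx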
KCNK9 block = KCNK9 potassium channel inhibitors, primary screen, HEK293 cells, thallium flux | Potassium channel subfamily K member 9 (Homo sapiens), Q9NPC2 | FluxOR thallium flux fluorescence; active compounds read low | B-score at 10 µM | 310,000 compounds, 1.2% hits | AID 488922, 2010;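 active = ratio B-score over 3 SD below the library mean, with starting fluorescence within 5 SD of its mean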;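 note: negative B-score means less thallium flux so channel inhibition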
KCNK3 inh = human KCNK3 channel inhibitors, primary screen, CHO cells, FluxOR thallium flux, B-score; 340,000 compounds, 0.84% hits; FluxOR fluorescence; active compounds read low; B-score at 10 µM;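 active = B-score under library mean minus 4 SD, starting fluorescence ratio at most library mean plus 5 SD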;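 note: more negative B-score means stronger inhibition of thallium flux through KCNK3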
Target sequence (O14649 whole entry, looked up): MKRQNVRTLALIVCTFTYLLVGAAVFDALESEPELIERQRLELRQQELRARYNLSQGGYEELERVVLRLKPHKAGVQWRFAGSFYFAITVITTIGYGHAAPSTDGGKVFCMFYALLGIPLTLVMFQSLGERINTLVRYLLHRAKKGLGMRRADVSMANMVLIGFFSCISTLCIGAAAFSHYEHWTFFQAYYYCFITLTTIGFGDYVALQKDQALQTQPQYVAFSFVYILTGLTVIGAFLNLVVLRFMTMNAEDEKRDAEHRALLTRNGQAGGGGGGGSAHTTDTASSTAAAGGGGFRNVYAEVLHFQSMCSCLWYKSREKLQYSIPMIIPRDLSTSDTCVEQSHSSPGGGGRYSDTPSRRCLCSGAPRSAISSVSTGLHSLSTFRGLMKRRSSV
KCNQ1 inh = inhibitors of human KCNQ1 channel, primary screen, cell-based, thallium flux, high-throughput; Potassium voltage-gated channel subfamily KQT member 1 (Homo sapiens), P51787; CHO-K1 KCNQ1, FluxOR thallium flux fluorescence; active compounds read high; B-score at 10 µM; 310,000 compounds, 1.3% hits; AID 2642, 2010;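 active = compounds whose thallium flux B-score, printed positive for inhibition, exceeds three library SD while starting fluorescence stays within three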;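 note: channel opened by potassium depolarization with thallium stimulus after 20 min compound exposure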
hERG protect = hERG rescue from dofetilide block, primary screen, cell-based, CHO-hERG, FluxOR thallium flux, dofetilide IC70 | Voltage-gated inwardly rectifying potassium channel KCNH2 (Homo sapiens), Q12809 | dofetilide IC70 present | activation (rescue from dofetilide block), less the hit threshold, % at 10 µM | 310,000 compounds, 0.51% hits | AID 1511, 2009;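 active = activation above the mean of controls blocked by dofetilide plus 5 SD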;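 note: thallium influx through hERG after potassium depolarization seen as dye fluorescence rise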
KCNQ1 pot = potentiators or activators of KCNQ1 channel, primary screen, cell-based, thallium flux, high-throughput. CHO-K1 KCNQ1, thallium flux FluxOR fluorescence; active compounds read high. B-score at 10 µM. 310,000 compounds, 0.35% hits. AID 2648, 2010;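 active = fluorescence ratio B-score, a plate-corrected score, at least three library SD, with initial intensity B-score within 5 SD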
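Medium – assay buffer, equal DMSO in all wells · Material – CHO-K1 cell line with stable KCNQ1 potassium channel expression · Signal – kinetic FluxOR thallium fluorescence, 10-s 1-Hz baseline, 110-s post-stimulus read · Compound – single concentration per compound, DMSO matched to controls · Schedule – 37 °C overnight plating, 90-min dark dye load, 20-min compound pretreatment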
* marks the source's active call; other numbers are inactive results; i = inactive; / = not tested or not shown; ! = a repeat was not active.

SMILES	Kir21 inh	KCNK9 block	KCNK3 inh	KCNQ1 inh	hERG protect	KCNQ1 pot
O=[N+]([O-])/C=C/c1cc2ccccc2[nH]1	-1.62	i	i	6*	-9.4	i
Cc1cccc(NC(=O)CSCC(=O)Nc2ccccc2N2CCCCC2)c1	-0.16	i	i	i	-9.5	i
Cc1ccc(C2C(C#N)=C(N)OC3=C2C(=O)CC(C)(C)C3)s1 (stereo unspecified)	-1.11	i	i	i	-1.9	9*
CCc1cc(C(=O)Nc2nc(-c3ccccn3)cs2)sc1C	/	/	-9.25*	/	/	/
COC(=O)c1cccnc1-n1c(=O)c2cccnc2n(Cc2cccc(OC)c2)c1=O	-1.18	i	i	i	-10.2	i
COc1cccc(C(C(=O)NC2CCCC2)N(C(=O)CNC(=O)c2ccco2)c2cccnc2)c1 (stereo unspecified)	/	i	i	i	-6.2	i
COc1ccc(CC(C)NCC(O)c2ccc(O)c(NC=O)c2)cc1 (stereo unspecified)	/	/	i	/	/	/
Cc1cccc(N2CCN(Cc3nc(CC4CC4)no3)CC2)n1	1.57	i	i	i	-10.4	i
CCOC(=O)CSc1nnc(CNc2ccc(Cl)cc2)n1Cc1ccccc1	-2.52	i	i	8*	-15.2	i
Cc1cccc(NC(=O)CCN2C(=O)c3ccccc3S2(=O)=O)c1C	0.06	i	i	i	-4.5	i
COc1cc2c(cc1OC)CN(C(=O)c1cccc(S(=O)(=O)N3CCc4ccccc43)c1)CC2	/	/	i	/	/	/
Cc1ccc(NC(=O)CNc2cccc(Br)c2)cc1S(=O)(=O)N1CCOCC1	/	/	i	/	/	/
Cc1c(O)ccc(C(=O)CN2CCN(c3ccccc3)CC2)c1O	1.71	i	i	i	-3.2	i
Cc1onc(-c2ccccc2)c1C(=O)Nc1nc(-c2cc(F)ccc2F)cs1	-0.85	i	i	i	-19.0	i
COc1cccc(-n2ccnc2SCC(=O)N2CCCc3ccccc32)c1	-7.55*	i	i	i	-6.5	i
CC[n+]1c(/C=C/Nc2ccccc2)oc2ccc(OC)cc21	-3.22	i	i	i	-14.4	i
Cc1cc(C)n(CC(=O)Nc2ccc(N3CCOCC3)c(Cl)c2)c(=O)c1C#N	1.89	i	i	i	-2.1	i
CC1=CS(=O)(=O)CC1Sc1ncn[nH]1 (stereo unspecified)	-0.57	i	i	i	4.7*	i
CCOc1ccc(NS(=O)(=O)c2ccc(C(=O)N(C)CC(=O)Nc3ccccc3Br)cc2)cc1	/	/	i	/	/	/
O=C(c1cccc(OC2CCN(Cc3ccc(F)cc3Cl)CC2)c1)N1CCCC1	-4.69*	i	i	i	-7.3	i
O=C(CCC(=O)Nc1ccc(Cl)cc1)N/N=C/c1ccc2c(c1)OCO2	-0.21	i	i	6*	-4.6	i
Cc1ccccc1NC(=O)c1cc(-c2ccco2)nc2ccccc12	/	/	i	/	/	/
CCCCCCn1c2c(c(=N)c3c1CCC3)CCC2	-0.68	i	i	6*	-26.3	i
COc1ccc(CNC(=O)c2ccc(N3CCOCC3)c([N+](=O)[O-])c2)cc1	-4.88*	i	i	i	-1.9	i
CC(C#N)Sc1ncnc2sc(-c3ccccc3)cc12 (stereo unspecified)	-0.74	i	i	6*	-4.1	i
COc1ccc(S(=O)(=O)NCCSc2ccccc2)cc1OC	0.17	i	i	i	-13.4	i
Cc1cccc(OCc2nnc(-c3ccc(F)cc3)o2)c1	/	/	i	/	/	/
CCOc1ccc(OCCOCCN2CCc3ccccc3C2)cc1	-4.21*	i	i	i	-8.6	i

Screening results as filed in PubChem.
